The nature of data set [1]: Inhibition of guinea pig liver transglutaminase 2 using 5-(biotinamido)pentylamine as substrate by enzyme linked sorbent assay. Details: species or system Cavia porcellus. In short, it runs like this:
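Wells coated with N,N'-dimethylcasein received TG2 (2 ng ml-1), biotinyl-5-pentylamine, CaCl2 (5 mM), DTT (5 mM) and a range of inhibitor concentrations, then were incubated for 1 h at 37 °C. Incorporated biotinyl-5-pentylamine was quantified with Extravidin peroxidase and o-phenylenediamine colour development.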

A short description of data set [2]: Aqueous solubility of the compound. The class given is physicochemical.
In a further data set the test system is Rattus norvegicus. In words: Protective effect against kidney dysfunction in Wistar rat subtotal 5/6 nephrectomy model of kidney scarring assessed as reduction in scarring administered through osmotic pump measured after 84 days of surgery. The class given is functional. Also on record: scale not given: the % may be the effect or the level left.
The species named for a further data set is Cavia porcellus. In words: Inhibition of guinea pig liver transglutaminase 2 at 5 uM preincubated for 60 mins in the presence of Ca2+. Also on record: scale not given: the % may be the effect or the level left.

Molecules are shown by their SMILES.

Regarding `C[S+](C)CC(=O)CC[C@H](NC(=O)[C@H](Cc1c[nH]c2ccccc12)NC(=O)OCc1ccccc1)C(=O)O`, 12 µM corresponded to half-maximal inhibition in data set [1] (IC50).

Regarding `C[S+](C)CC(=O)CC[C@H](NC(=O)[C@H](Cc1ccccc1)NC(=O)OCCc1ccccc1)C(=O)O`, the IC50 (in general, the concentration that inhibits the measured activity by half) in data set [1] was determined as 8 µM.

`C[C@H](NC(=O)OCc1ccccc1)C(=O)N[C@@H](CCC(=O)C[S+](C)C)C(=O)O`: in data set [1], half-maximal inhibition (IC50) was put at 20 µM.

For the compound `CC(=O)CSc1n(C)cc[n+]1C.[Cl-]`, in data set [1], the IC50 came to 4 µM. The solubility (commonly the dissolved amount per volume that the medium holds) in data set [2] (water, read-out: solubility) turned out to be 200 mg/mL.

In data set [1], `C[S+](C)CC(=O)CC[C@H](NC(=O)[C@H](Cc1ccccc1)NC(=O)OCc1ccccc1)C(=O)O.[Br-]` (stereo in doubt; 4d) came in with an IC50 of 10 µM. In addition, the solubility in data set [2] (buffer) is 167 mg/mL. The Activity in the data set on Rattus norvegicus was 90%.

In the case of `C[S+](C)CC(=O)CC[C@H](NC(=O)[C@H](CCCCN)NC(=O)OCc1ccccc1)C(=O)O`, the IC50 in data set [1] came out at 150 µM.

In data set [1], `CC[S+](CC)CC(=O)CC[C@H](NC(=O)[C@H](Cc1ccccc1)NC(=O)OCc1ccccc1)C(=O)O` showed an IC50 of 20 µM.

On to `C[S+](C)CC(=O)CC[C@H](NC(=O)[C@H](Cc1ccccc1)NC(=O)OCc1ccccc1)C(=O)O.[Br-]` (stereo in doubt; 4n), for which the IC50 in data set [1] turned out to be 5 µM. This compound gave a solubility in data set [2] (buffer) of 67 mg/mL.

`C[S+](C)CC(=O)CC[C@H](NC(=O)[C@@H]1CCCN1C(=O)OCc1ccccc1)C(=O)O.[Br-]`: the IC50 in data set [1] turned out to be 5 µM. Moreover, in the data set listed under Cavia porcellus, the Activity was 77%. The solubility in data set [2] (water, read-out: solubility) amounted to 500 mg/mL.

In turn, `Cc1c(C)[n+](C)c(SCC(=O)CC[C@H](NC(=O)[C@H](Cc2ccccc2)NC(=O)OCc2ccccc2)C(=O)O)n1C` registered an IC50 in data set [1] of 3 µM.

`CC[C@H](C)[C@H](NC(=O)OCc1ccccc1)C(=O)N[C@@H](CCC(=O)C[S+](C)C)C(=O)O` registered an IC50 in data set [1] of 350 µM.

Compound `C[S+](C)CC(=O)CC[C@H](NC(=O)[C@H](Cc1ccccc1)NC(=O)OC(C)(C)C)C(=O)O` returned an IC50 in data set [1] of 300 µM.

`C[S+](C)CC(=O)CC[C@H](NC(=O)[C@H](Cc1ccccc1)NC(=O)OCC1c2ccccc2-c2ccccc21)C(=O)O` registered a half-maximal inhibitory concentration (IC50) in data set [1] of 30 µM.

For the compound `O=C(N[C@@H](Cc1ccccc1)C(=O)NCC1CC(Br)=NO1)OCc1ccccc1` (stereo partly specified), the IC50 in data set [1] is greater than 200 µM. Moreover, in data set [2] (water, read-out: solubility), the solubility is less than 1 mg/mL.

Compound `C[S+](C)CC(=O)CC[C@H](NC(=O)CNC(=O)OCc1ccccc1)C(=O)O.[Br-]` came in with an IC50 in data set [1] of 8 µM. In addition, the solubility in data set [2] (water, read-out: solubility) came to 1000 mg/mL.

As for `C[S+](C)CC(=O)CC[C@H](NC(=O)[C@H](Cc1ccccc1)NC(=O)Cc1ccccc1)C(=O)O`, the IC50 in data set [1] was found to be 110 µM.

For `C[S+](C)CC(=O)CC[C@H](NC(=O)[C@@H]1C[C@@H](O)CN1C(=O)OCc1ccccc1)C(=O)O`, in data set [1], the IC50 is 18 µM.

For `C[S+](C)CC(=O)CC[C@H](NC(=O)[C@H](CC(=O)O)NC(=O)OCc1ccccc1)C(=O)O`, the IC50 in data set [1] is 28 µM.

The record behind these values is ChEMBL document CHEMBL1152229, “Synthesis of potent water-soluble tissue transglutaminase inhibitors” (Bioorg Med Chem Lett, 2008).
